ChEMBL document CHEMBL3286259, “Synthesis and anticancer activity of some novel 5,6-fused hybrids of juglone based 1,4-naphthoquinones” (Eur J Med Chem, 2014)
Activity calls are given as the source filed them. The calls are words filed in the database; no cut-off is given here.

Assays:
[1] = system: HeLa; assay: Cytotoxicity against human HeLa cells assessed as inhibition of cell viability after 48 hrs by MTT assay; type: functional, cell-based
Method in brief: (§1)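 Cells were counted by trypan blue exclusion, seeded at 1x10^4 cells per well, and exposed to a series of compound concentrations for 48 h at 37 °C in DMEM with 10% FBS. The medium was replaced with serum-free medium plus MTT (5 mg/ml reagent) for 4 h at 37 °C. Formazan was dissolved in DMSO for 10 min and A570 was read. IC50 came from a plot of % viability versus control against concentration.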

[2] = system: MDA-MB-453; assay: Cytotoxicity against human MDA-MB-453 cells assessed as inhibition of cell viability after 48 hrs by MTT assay; type: functional, cell-based; settings: MDA-MB-453, 48 h; method in brief: as §1
[3] = system: PC-3; assay: Cytotoxicity against human PC3 cells assessed as inhibition of cell viability after 48 hrs by MTT assay; type: functional, cell-based; settings: PC-3, 48 h; method in brief: as §1
[4] = system: MCF7; assay: Cytotoxicity against human MCF7 cells assessed as inhibition of cell viability after 48 hrs by MTT assay; type: functional, cell-based; settings: MCF7, 48 h; method in brief: as §1
[5] = Retardation factor of the compound using hexane/ethyl acetate at ratio of 3:1 as solvent system; type: physicochemical
[6] = system: MDA-MB-231; assay: Cytotoxicity against human MDA-MB-231 cells assessed as inhibition of cell viability after 48 hrs by MTT assay; type: functional, cell-based; settings: MDA-MB-231, 48 h; method in brief: as §1
[7] = system: HT-29; assay: Cytotoxicity against human HT-29 cells assessed as inhibition of cell viability after 48 hrs by MTT assay; type: functional, cell-based; settings: HT-29, 48 h; method in brief: as §1
[8] = Cytotoxicity against human ME180 cells assessed as inhibition of cell viability after 48 hrs by MTT assay; type: functional, cell-based; settings: ME-180, 48 h; method in brief: as §1
[9] = Retardation factor of the compound using hexane/ethyl acetate at ratio of 1.8:1 as solvent system; type: physicochemical
[10] = system: MDA-MB-453; assay: Cell cycle arrest in human MDA-MB-453 cells assessed as accumulation at G0/G1 phase at 10 uM after 48 hrs by flow cytometry (reference value: 62.6%); type: functional
Method in brief: (§2)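 Cells were plated at […] per well in six-well plates and treated for 48 h. They were harvested by trypsinization, washed twice in PBS, and fixed in 70% ice-cold ethanol at −20 °C for 3 h. Cells were then incubated with propidium iodide cell-cycle reagent at 37 °C for 30 min, and DNA content was measured by flow cytometry. PC-3 assays were run in duplicate.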

[11] = system: MDA-MB-231; assay: Ratio of etoposide IC50 to compound IC50 for human MDA-MB-231 cells; type: functional
[12] = system: MDA-MB-453; assay: Cell cycle arrest in human MDA-MB-453 cells assessed as accumulation at S phase at 5 uM after 48 hrs by flow cytometry (reference value: 5.9%); type: functional; method in brief: as §2
[13] = system: MDA-MB-453; assay: Cell cycle arrest in human MDA-MB-453 cells assessed as accumulation at G2/M phase at 10 uM after 48 hrs by flow cytometry (reference value: 23.5%); type: functional; method in brief: as §2
[14] = system: MDA-MB-453; assay: Ratio of etoposide IC50 to compound IC50 for human MDA-MB-453 cells; type: functional
[15] = system: MDA-MB-453; assay: Cell cycle arrest in human MDA-MB-453 cells assessed as accumulation at G2/M phase at 5 uM after 48 hrs by flow cytometry (reference value: 23.5%); type: functional; method in brief: as §2
[16] = system: MDA-MB-453; assay: Cell cycle arrest in human MDA-MB-453 cells assessed as increase in accumulation at S phase after 48 hrs by flow cytometry; type: functional, cell-based; method in brief: as §2
[17] = system: MDA-MB-453; assay: Cell cycle arrest in human MDA-MB-453 cells assessed as increase in accumulation at G2/M phase after 48 hrs by flow cytometry; type: functional, cell-based; method in brief: as §2
[18] = system: MDA-MB-453; assay: Induction of morphological changes in human MDA-MB-453 cells assessed as late apoptosis/necrosis at 10 uM after 48 hrs by acridine orange/ethidium bromide staining based fluorescence microscopy; type: functional, cell-based
Method in brief: (§3)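 Cells were seeded at 1×10^6 per well in 6-well plates and treated for 48 h. After a PBS wash they were stained with a 1:1 acridine orange/ethidium bromide mix for 5 min in the dark, washed again, and imaged by inverted fluorescence microscopy at 200X. Two thousand cells were counted and scored as viable, early apoptotic, late apoptotic or necrotic, expressed as %.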

[19] = system: MDA-MB-453; assay: Induction of morphological changes in human MDA-MB-453 cells assessed as early apoptosis by measuring condensed chromatin, cell membrane blebbing, destructive fragmentation of nuclei at 5 uM after 48 hrs by acridine orange/ethidium bromide staining based fluorescence microscopy; type: functional; method in brief: as §3
[20] = system: MDA-MB-453; assay: Cell cycle arrest in human MDA-MB-453 cells assessed as accumulation at G0/G1 phase at 5 uM after 48 hrs by flow cytometry (reference value: 62.6%); type: functional; method in brief: as §2
[21] = system: MDA-MB-453; assay: Cell cycle arrest in human MDA-MB-453 cells assessed as accumulation at S phase at 10 uM after 48 hrs by flow cytometry (reference value: 5.9%); type: functional; method in brief: as §2
[22] = system: MCF7; assay: Ratio of etoposide IC50 to compound IC50 for human MCF7 cells; type: functional
[23] = system: PC-3; assay: Cell cycle arrest in human PC3 cells assessed as accumulation at G0/G1 phase at 6 uM after 48 hrs by flow cytometry (reference value: 55%); type: functional; method in brief: as §2
[24] = system: PC-3; assay: Induction of morphological changes in human PC3 cells assessed as early apoptosis by measuring condensed chromatin, cell membrane blebbing, destructive fragmentation of nuclei at 3 uM after 48 hrs by acridine orange/ethidium bromide staining based fluorescence microscopy; type: functional; method in brief: as §3
[25] = system: PC-3; assay: Cell cycle arrest in human PC3 cells assessed as accumulation at S phase at 3 uM after 48 hrs by flow cytometry (reference value: 15.8%); type: functional; method in brief: as §2
[26] = system: PC-3; assay: Ratio of etoposide IC50 to compound IC50 for human PC3 cells; type: functional
[27] = system: PC-3; assay: Cell cycle arrest in human PC3 cells assessed as accumulation at G2/M phase at 6 uM after 48 hrs by flow cytometry (reference value: 20.9%); type: functional; method in brief: as §2
[28] = system: PC-3; assay: Cell cycle arrest in human PC3 cells assessed as accumulation at G2/M phase at 3 uM after 48 hrs by flow cytometry (reference value: 20.9%); type: functional; method in brief: as §2
[29] = system: PC-3; assay: Cell cycle arrest in human PC3 cells assessed as accumulation at S phase at 6 uM after 48 hrs by flow cytometry (reference value: 15.8%); type: functional; method in brief: as §2
[30] = system: PC-3; assay: Induction of morphological changes in human PC3 cells assessed as late apoptosis/necrosis at 6 uM after 48 hrs by acridine orange/ethidium bromide staining based fluorescence microscopy; type: functional, cell-based; method in brief: as §3
[31] = system: PC-3; assay: Cell cycle arrest in human PC3 cells assessed as increase in accumulation at G2/M phase at 3 to 6 uM after 48 hrs by flow cytometry relative to control; type: functional; method in brief: as §2
[32] = system: PC-3; assay: Cell cycle arrest in human PC3 cells assessed as accumulation at G0/G1 phase at 3 uM after 48 hrs by flow cytometry (reference value: 55%); type: functional; method in brief: as §2
[33] = Retardation factor of the compound using hexane/ethyl acetate at ratio of 19:1 as solvent system; type: physicochemical

| SMILES | IC50 [1] [µM] | IC50 [2] [µM] | IC50 [3] [µM] | IC50 [4] [µM] | IC50 [6] [µM] | IC50 [7] [µM] | IC50 [8] [µM] | also measured |
| --- | --- | --- | --- | --- | --- | --- | --- | --- |
| C=CCOc1cccc2c1C(=O)C=C(C)C2=O | 78 | 29.3 | 34.2 | 14.7 | 36.1 | 33.7 | 46.7 | Rf [5]: 0.45 |
| CC1=CC(=O)c2c(ccc3c2OC(CI)C3)C1=O (stereo unspecified) | 16.2 | 21.6 | 26.8 | 33.8 | 33.2 | 48.4 | 31.2 | Rf [9]: 0.38 |
| CC1=CC(=O)c2c(ccc3c2OCC=C3)C1=O | > 100 | 10.9 | 24.5 | 11.7 | 18.3 | 34.6 | 25.9 | Activity [10]: 10.5%; Rf [9]: 0.39; Ratio IC50 [11]: 1.3; Activity [12]: 12.6%; Activity [13]: 55.9%; Ratio IC50 [14]: 1.1; Activity [15]: 31.3%; Activity [16]: Dose-dependent effect; Activity [17]: Dose-dependent effect; Activity [18]: Active; Activity [19]: Active; Activity [20]: 45%; Activity [21]: 21.5%; Ratio IC50 [22]: 2 |
| O=C1C=CC(=O)c2c1ccc1c2OCC=C1 | 59.6 | 37.2 | 5.7 | 23.2 | 45.6 | 27.8 | 45.5 | Activity [23]: 46.7%; Rf [9]: 0.38; Activity [24]: Active; Activity [25]: 15.4%; Ratio IC50 [26]: 2.5; Activity [27]: 32%; Activity [28]: 30.8%; Activity [29]: 12.3%; Activity [30]: Active; fold change (FC) [31]: 1.6; Activity [32]: 45.3% |
| O=C1C=CC(=O)c2c(O)cccc21 [JUGLONE] | 93.7 | 27.5 | 88.7 | 16.5 | 75.8 | > 100 | 65.4 |  |
| Cc1cc2ccc3c(c2o1)C(=O)C=CC3=O | 51.2 | 25.2 | 18.2 | 24.3 | 38.9 | 57.9 | 15 | Rf [5]: 0.42 |
| C=CCc1ccc2c(c1O)C(=O)C=C(C)C2=O | 60.8 | 39 | 16.8 | 11.6 | 62.9 | 63 | 60.8 | Ratio [22]: 2; Rf [33]: 0.35 |
| COc1cc([C@@H]2c3cc4c(cc3[C@@H](O[C@@H]3O[C@@H]5CO[C@@H](C)O[C@H]5[C@H](O)[C@H]3O)[C@H]3COC(=O)[C@H]23)OCO4)cc(OC)c1O [ETOPOSIDE] | 4.71 | 12.5 |  |  |  |  | 8.9 |  |
| C=CCOc1cccc2c1C(=O)C=CC2=O | > 100 | 37.8 | 22.3 | 24 | > 100 | 32.3 | > 100 |  |
| CC1=CC(=O)c2c(O)cccc2C1=O [PLUMBAGIN] | 59 | 34.6 | 17.2 | 12.2 | 51.1 | 26.2 | 43.4 |  |
| C=CCc1ccc2c(c1O)C(=O)C=CC2=O | > 100 | 53.7 | 92.9 | 58.2 | > 100 | > 100 | 82.9 | Rf [33]: 0.39 |
| O=C1C=CC(=O)c2c1ccc1c2OC(CI)C1 (stereo unspecified) | 27.4 | 20.8 | 12.7 | 13.4 | 29.2 | 31.3 | 9.4 | Rf [9]: 0.48 |
| CC1=CC(=O)c2c(ccc3cc(C)oc23)C1=O | 55.2 | 32.6 | 31.1 | 28.8 | 44 | 60.1 | 44.1 | Rf [5]: 0.43 |
| COc1cccc2c1C(=O)c1c(O)c3c(c(O)c1C2=O)C[C@@](O)(C(=O)CO)C[C@@H]3O[C@H]1C[C@H](N)[C@H](O)[C@H](C)O1 [DOXORUBICIN] |  |  |  |  |  |  | 0.39 |  |
